Reference: ChEMBL document CHEMBL2062435, “Synthesis and in vitro antibacterial activity of gemifloxacin derivatives containing a substituted benzyloxime moiety” (2012)

tested on: Klebsiella pneumoniae; assay: Antimicrobial activity against extended spectrum beta-lactamases-producing Klebsiella pneumoniae 10-3 after 18-24 hrs by two-fold serial dilution method; format: functional
How it was run: (§1)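 Agar-medium twofold serial dilution against Gram-positive and Gram-negative strains; MIC taken as the lowest compound concentration giving complete inhibition of bacterial growth after incubation at 35 °C for 18-24 h.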

| SMILES | MIC [µg/mL] |
| --- | --- |
| COc1cc(F)c(CO/N=C2\CN(c3nc4c(cc3F)c(=O)c(C(=O)O)cn4C3CC3)CC2CN)cc1OC.CS(=O)(=O)O (racemic) | > 128 |

tested on: Enterococcus faecalis; assay: Antimicrobial activity against Enterococcus faecalis 10-7 after 18-24 hrs by two-fold serial dilution method; format: functional; how it was run: as §1

| SMILES | MIC [µg/mL] |
| --- | --- |
| COc1cc(F)c(CO/N=C2\CN(c3nc4c(cc3F)c(=O)c(C(=O)O)cn4C3CC3)CC2CN)cc1OC.CS(=O)(=O)O (racemic) | 1 |

tested on: Enterococcus faecium; assay: Antimicrobial activity against Enterococcus faecium 10-5 after 18-24 hrs by two-fold serial dilution method; format: functional; how it was run: as §1

| SMILES | MIC [µg/mL] |
| --- | --- |
| COc1cc(F)c(CO/N=C2\CN(c3nc4c(cc3F)c(=O)c(C(=O)O)cn4C3CC3)CC2CN)cc1OC.CS(=O)(=O)O (racemic) | 4 |

tested on: Streptococcus pneumoniae; assay: Antimicrobial activity against extended spectrum beta-lactamases-producing Streptococcus pneumoniae 10-1 after 18-24 hrs by two-fold serial dilution method; format: functional; how it was run: as §1

| SMILES | MIC [µg/mL] |
| --- | --- |
| COc1cc(F)c(CO/N=C2\CN(c3nc4c(cc3F)c(=O)c(C(=O)O)cn4C3CC3)CC2CN)cc1OC.CS(=O)(=O)O (racemic) | 0.25 |

tested on: Staphylococcus epidermidis; assay: Antimicrobial activity against extended spectrum beta-lactamases-producing methicillin-sensitive Staphylococcus epidermidis 10-13 after 18-24 hrs by two-fold serial dilution method; format: functional; how it was run: as §1

| SMILES | MIC [µg/mL] |
| --- | --- |
| COc1cc(F)c(CO/N=C2\CN(c3nc4c(cc3F)c(=O)c(C(=O)O)cn4C3CC3)CC2CN)cc1OC.CS(=O)(=O)O (racemic) | 0.03 |

tested on: Escherichia coli; assay: Antimicrobial activity against Escherichia coli 10-2 after 18-24 hrs by two-fold serial dilution method; format: functional; how it was run: as §1

| SMILES | MIC [µg/mL] |
| --- | --- |
| COc1cc(F)c(CO/N=C2\CN(c3nc4c(cc3F)c(=O)c(C(=O)O)cn4C3CC3)CC2CN)cc1OC.CS(=O)(=O)O (racemic) | > 128 |

tested on: Klebsiella pneumoniae; assay: Antimicrobial activity against Klebsiella pneumoniae 10-2 after 18-24 hrs by two-fold serial dilution method; format: functional; how it was run: as §1

| SMILES | MIC [µg/mL] |
| --- | --- |
| COc1cc(F)c(CO/N=C2\CN(c3nc4c(cc3F)c(=O)c(C(=O)O)cn4C3CC3)CC2CN)cc1OC.CS(=O)(=O)O (racemic) | > 128 |

tested on: Escherichia coli; assay: Antimicrobial activity against Escherichia coli ATCC 25922 after 18-24 hrs by two-fold serial dilution method; format: functional; how it was run: as §1

| SMILES | MIC [µg/mL] |
| --- | --- |
| COc1cc(F)c(CO/N=C2\CN(c3nc4c(cc3F)c(=O)c(C(=O)O)cn4C3CC3)CC2CN)cc1OC.CS(=O)(=O)O (racemic) | 0.125 |

tested on: Escherichia coli; assay: Antimicrobial activity against Escherichia coli 10-1 after 18-24 hrs by two-fold serial dilution method; format: functional; how it was run: as §1

| SMILES | MIC [µg/mL] |
| --- | --- |
| COc1cc(F)c(CO/N=C2\CN(c3nc4c(cc3F)c(=O)c(C(=O)O)cn4C3CC3)CC2CN)cc1OC.CS(=O)(=O)O (racemic) | > 128 |

tested on: Pseudomonas aeruginosa; assay: Antimicrobial activity against extended spectrum beta-lactamases-producing Pseudomonas aeruginosa 10-15 after 18-24 hrs by two-fold serial dilution method; format: functional; how it was run: as §1

| SMILES | MIC [µg/mL] |
| --- | --- |
| COc1cc(F)c(CO/N=C2\CN(c3nc4c(cc3F)c(=O)c(C(=O)O)cn4C3CC3)CC2CN)cc1OC.CS(=O)(=O)O (racemic) | > 128 |

tested on: Staphylococcus epidermidis; assay: Antimicrobial activity against extended spectrum beta-lactamases-producing methicillin-resistant Staphylococcus epidermidis 10-10 after 18-24 hrs by two-fold serial dilution method; format: functional
How it was run: (§2)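 Agar twofold serial dilution MIC against clinical isolates. MIC was taken as the lowest concentration giving complete inhibition of bacterial growth after incubation at 35 °C for 18-24 h.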

| SMILES | MIC [µg/mL] |
| --- | --- |
| COc1cc(F)c(CO/N=C2\CN(c3nc4c(cc3F)c(=O)c(C(=O)O)cn4C3CC3)CC2CN)cc1OC.CS(=O)(=O)O (racemic) | 0.5 |

tested on: Klebsiella pneumoniae; assay: Antimicrobial activity against extended spectrum beta-lactamases-producing Klebsiella pneumoniae 10-2 after 18-24 hrs by two-fold serial dilution method; format: functional; how it was run: as §1

| SMILES | MIC [µg/mL] |
| --- | --- |
| COc1cc(F)c(CO/N=C2\CN(c3nc4c(cc3F)c(=O)c(C(=O)O)cn4C3CC3)CC2CN)cc1OC.CS(=O)(=O)O (racemic) | > 128 |

tested on: Staphylococcus aureus; assay: Antimicrobial activity against extended spectrum beta-lactamases-producing methicillin-resistant Staphylococcus aureus 10-11 after 18-24 hrs by two-fold serial dilution method; format: functional; how it was run: as §2

| SMILES | MIC [µg/mL] |
| --- | --- |
| COc1cc(F)c(CO/N=C2\CN(c3nc4c(cc3F)c(=O)c(C(=O)O)cn4C3CC3)CC2CN)cc1OC.CS(=O)(=O)O (racemic) | 1 |

tested on: Staphylococcus epidermidis; assay: Antimicrobial activity against extended spectrum beta-lactamases-producing methicillin-sensitive Staphylococcus epidermidis 10-15 after 18-24 hrs by two-fold serial dilution method; format: functional; how it was run: as §1

| SMILES | MIC [µg/mL] |
| --- | --- |
| COc1cc(F)c(CO/N=C2\CN(c3nc4c(cc3F)c(=O)c(C(=O)O)cn4C3CC3)CC2CN)cc1OC.CS(=O)(=O)O (racemic) | 2 |

tested on: Streptococcus pneumoniae; assay: Antimicrobial activity against extended spectrum beta-lactamases-producing Streptococcus pneumoniae 10-4 after 18-24 hrs by two-fold serial dilution method; format: functional; how it was run: as §1

| SMILES | MIC [µg/mL] |
| --- | --- |
| COc1cc(F)c(CO/N=C2\CN(c3nc4c(cc3F)c(=O)c(C(=O)O)cn4C3CC3)CC2CN)cc1OC.CS(=O)(=O)O (racemic) | 0.03 |

tested on: Klebsiella pneumoniae; assay: Antimicrobial activity against Klebsiella pneumoniae 10-3 after 18-24 hrs by two-fold serial dilution method; format: functional; how it was run: as §1

| SMILES | MIC [µg/mL] |
| --- | --- |
| COc1cc(F)c(CO/N=C2\CN(c3nc4c(cc3F)c(=O)c(C(=O)O)cn4C3CC3)CC2CN)cc1OC.CS(=O)(=O)O (racemic) | > 128 |

tested on: Escherichia coli; assay: Antimicrobial activity against Escherichia coli 10-3 after 18-24 hrs by two-fold serial dilution method; format: functional; how it was run: as §1

| SMILES | MIC [µg/mL] |
| --- | --- |
| COc1cc(F)c(CO/N=C2\CN(c3nc4c(cc3F)c(=O)c(C(=O)O)cn4C3CC3)CC2CN)cc1OC.CS(=O)(=O)O (racemic) | > 128 |

tested on: Pseudomonas aeruginosa; assay: Antimicrobial activity against extended spectrum beta-lactamases-producing Pseudomonas aeruginosa 10-20 after 18-24 hrs by two-fold serial dilution method; format: functional; how it was run: as §1

| SMILES | MIC [µg/mL] |
| --- | --- |
| COc1cc(F)c(CO/N=C2\CN(c3nc4c(cc3F)c(=O)c(C(=O)O)cn4C3CC3)CC2CN)cc1OC.CS(=O)(=O)O (racemic) | > 128 |
